Results as given in ChEMBL document CHEMBL3792362 (Bioorg Med Chem Lett, 2016).
Calls of active or inactive are those of the source. No cut-off for these calls is given here.

What was measured:
RAW264.7 [1] = assay: Inhibition of LPS/IFN-gamma-induced nitric oxide production in mouse RAW264.7 cells at 25 uM relative to control; format: functional
U-937 [2] = assay: Inhibition of LPS/IFN-gamma-induced PGE2 production in PMA-treated human U937 cells at 25 uM after 17 to 20 hrs by enzyme immunoassay relative to control; format: functional
How it was run: (§1)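 Cells (5 × 10⁵/well) attached 24 h, then stimulated with recombinant IFN-γ 100 U/mL and LPS 2 µg/mL with or without compound (DMSO vehicle, 0.1% final), 17–20 h at 37 °C, 5% CO₂. U937 were first differentiated with 200 nM PMA for 24 h, then serum-free overnight. Supernatant PGE₂ quantified against standard curves; dose-response 0.78–50 µM, means ± SD of three samples.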

[3] = Cytotoxicity against PMA-treated human U937 cells assessed as cell viability at 25 uM by MTT assay relative to control; format: cell-based, U-937; conditions: read-out: Activity
How it was run: (§2)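 After 17–20 h stimulation with 100 U/mL IFN-γ plus 2 µg/mL LPS (±compound, DMSO final 0.1%) at 37 °C, 5% CO₂, supernatant removed; MTT (5 mg/mL stock, 20 µL) added, 4 h at 37 °C; formazan dissolved in DMSO, absorbance at 570 nm. U937 were PMA-differentiated (200 nM, 24 h), then serum-free overnight; RAW264.7 grown in DMEM/10% FBS.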

[4] = Cytotoxicity against mouse RAW264.7 cells assessed as cell viability at 25 uM by MTT assay relative to control; format: cell-based; conditions: read-out: Activity; how it was run: as §2
RAW264.7 [5] = assay: Inhibition of LPS/IFN-gamma-induced PGE2 production in mouse RAW264.7 cells at 25 uM after 17 to 20 hrs by enzyme immunoassay relative to control; format: functional; how it was run: as §1
U-937 [6] = assay: Inhibition of LPS/IFN-gamma-induced PGE2 production in PMA-treated human U937 cells after 17 to 20 hrs by enzyme immunoassay; format: functional, cell-based; how it was run: as §1
[7] = molecular target: T1, Prostaglandin G/H synthase 1 (Ovis aries) (UniProt P05979); assay: Inhibition of ovine COX1 at 25 uM by ELISA relative to control
T1 sequence (whole entry): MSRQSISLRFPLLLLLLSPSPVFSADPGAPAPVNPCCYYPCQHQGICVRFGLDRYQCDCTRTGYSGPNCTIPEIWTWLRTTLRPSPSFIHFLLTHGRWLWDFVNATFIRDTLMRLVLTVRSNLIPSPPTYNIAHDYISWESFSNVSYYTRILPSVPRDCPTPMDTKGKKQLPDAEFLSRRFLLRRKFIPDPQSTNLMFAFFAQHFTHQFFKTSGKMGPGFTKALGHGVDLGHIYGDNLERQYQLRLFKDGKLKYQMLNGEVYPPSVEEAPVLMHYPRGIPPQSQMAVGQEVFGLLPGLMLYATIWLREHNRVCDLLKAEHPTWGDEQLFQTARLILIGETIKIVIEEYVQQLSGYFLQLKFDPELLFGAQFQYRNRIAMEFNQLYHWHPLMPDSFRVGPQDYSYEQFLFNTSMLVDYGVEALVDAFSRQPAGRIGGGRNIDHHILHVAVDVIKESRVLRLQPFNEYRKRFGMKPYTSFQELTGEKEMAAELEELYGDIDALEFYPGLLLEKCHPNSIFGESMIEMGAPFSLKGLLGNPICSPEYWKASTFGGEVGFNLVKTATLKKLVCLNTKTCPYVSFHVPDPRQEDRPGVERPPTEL
How it was run: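 COX-1 (ovine) inhibition measured with a commercial ovine/human COX inhibitor screening ELISA kit per manufacturer's protocol; prostaglandin concentrations read on a microplate reader and calculated from standard curves.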

RAW264.7 [8] = assay: Inhibition of LPS/IFN-gamma-induced PGE2 production in mouse RAW264.7 cells after 17 to 20 hrs by enzyme immunoassay; format: functional, cell-based; how it was run: as §1
[9] = Inhibition of COX in CD1 mouse epidermal microsomes using [14C]arachidonic acid as substrate assessed as PGE2, PGF2alpha, and PGD2 formation by TLC/liquid scintillation spectrometry method; set-up: species or system Skin epidermis
[10] = Inhibition of COX in CD1 mouse epidermal cytosolic fractions using [14C]arachidonic acid as substrate assessed as PGE2, PGF2alpha, and PGD2 formation by TLC/liquid scintillation spectrometry method
[11] = Cytotoxicity against PMA-treated human U937 cells assessed as cell viability at 5 uM by MTT assay relative to control
[12] = Cytotoxicity against mouse RAW264.7 cells assessed as cell viability at 5 uM by MTT assay relative to control
RAW264.7 [13] = assay: Inhibition of LPS/IFN-gamma-induced PGE2 production in mouse RAW264.7 cells at 5 uM after 17 to 20 hrs by enzyme immunoassay relative to control; conditions: RAW264.7, read-out: INH
U-937 [14] = assay: Inhibition of LPS/IFN-gamma-induced PGE2 production in PMA-treated human U937 cells at 5 uM after 17 to 20 hrs by enzyme immunoassay relative to control; conditions: U-937, read-out: INH

Row | SMILES | inhibition at 25 µM (RAW264.7 [1]) [%] | inhibition at 25 µM (U-937 [2]) [%] | viability at 25 µM [3] [%] | viability at 25 µM [4] [%] | inhibition at 25 µM (RAW264.7 [5]) [%] | IC50 (U-937 [6]) [µM] | inhibition (U-937 [6]) | inhibition [7] | IC50 (RAW264.7 [8]) [µM] | inhibition (RAW264.7 [1]) | IC50 [9] [µM] | IC50 [10] [µM] | viability at 5 µM [11] [%] | viability at 5 µM [12] [%] | inhibition at 5 µM (RAW264.7 [13]) [%] | inhibition at 5 µM (U-937 [14]) [%]
1 | COc1cccc(/C=C2\CCC/C(=C\c3ccc(Cl)c(Cl)c3)C2=O)c1OC | 90 | 58 | 100 | 77 | 73 | – | – | – | – | – | – | – | – | – | – | –
2 | Cc1ccc(/C=C2\CCC/C(=C\c3ccc(C)o3)C2=O)cc1 | 99 | 84 | 98 | 83 | 92 | 1.65 | Dose-dependent effect | inactive | 4.86 | – | – | – | – | – | – | –
3 | COC(=O)[C@@H](N)CCCNC(=N)N[N+](=O)[O-] [L-NAME] | 53 | – | – | – | – | – | – | – | – | – | – | – | – | – | – | –
4 | O=C1/C(=C/c2ccc(-c3ccc(F)cc3)cc2)CCC/C1=C\c1ccc(Cl)c(Cl)c1 | – | 76 | 94 | 100 | 59 | – | – | – | – | inactive | – | – | – | – | – | –
5 | COc1cc(/C=C2\CCC/C(=C\c3ccc(O)cc3)C2=O)ccc1O | 100 | 88 | 100 | < 50 | 96 | 0.92 | – | inactive | 1.9 | – | – | – | – | – | – | –
6 | COc1cc(/C=C2\CCC/C(=C\c3ccc(Br)cc3)C2=O)ccc1O | 100 | 87 | 100 | < 50 | 96 | – | – | – | – | – | – | – | – | – | – | –
7 | COc1ccc(/C=C2\CCC/C(=C\c3ccc(O)c(OC)c3)C2=O)cc1 | 100 | 86 | 100 | < 50 | 96 | 0.95 | – | inactive | 0.78 | – | – | – | – | – | – | –
8 | Cc1ccc(/C=C2\CCC/C(=C\c3ccc(Cl)c(Cl)c3)C2=O)cc1 | 71 | 68 | 100 | 95 | 64 | – | – | – | – | – | – | – | – | – | – | –
9 | COc1cccc(/C=C2\CCC/C(=C\c3ccc(-c4ccc(F)cc4)cc3)C2=O)c1OC | – | 68 | 98 | 90 | 51 | – | – | – | – | inactive | – | – | – | – | – | –
10 | COc1cc(/C=C/C(=O)CC(=O)/C=C/c2ccc(O)c(OC)c2)ccc1O [CURCUMIN] | 85 | 94 | 95 | 90 | 78 | 1.88 | – | inactive | 16 | – | 52 | 5 | – | – | – | –
11 | CS(=O)(=O)Nc1ccc([N+](=O)[O-])cc1Oc1ccccc1 [NIMESULIDE] | – | – | – | – | – | < 0.078 | – | – | < 0.078 | – | – | – | 100 | 100 | 66 | 89
12 | Cc1ccc(/C=C2\CCC/C(=C\c3cccc4ccccc34)C2=O)cc1 | – | 66 | 94 | 100 | 74 | – | – | – | – | inactive | – | – | – | – | – | –
13 | COc1cc(/C=C2\CCC/C(=C\c3ccc(C)cc3)C2=O)ccc1O | 100 | 85 | 100 | < 50 | 95 | – | – | – | – | – | – | – | – | – | – | –
14 | COc1cccc(/C=C2\CCC/C(=C\c3ccc(C)cc3)C2=O)c1OC | 95 | 83 | 100 | 100 | 83 | 3.44 | Dose-dependent effect | inactive | 12 | – | – | – | – | – | – | –
15 | CCN(CC)c1ccc(/C=C2\CCC/C(=C\c3ccc(O)c(OC)c3)C2=O)cc1 | 100 | 85 | 100 | < 50 | 95 | – | – | – | – | – | – | – | – | – | – | –
16 | CCN(CC)c1ccc(/C=C2\CCC/C(=C\c3ccc(-c4ccc(F)cc4)cc3)C2=O)cc1 | – | 72 | 100 | 94 | 65 | – | – | – | – | inactive | – | – | – | – | – | –
17 | O=C1/C(=C/c2ccc(Br)cc2)CCC/C1=C\c1ccc(-c2ccc(F)cc2)cc1 | – | 66 | 98 | 92 | 53 | – | – | – | – | inactive | – | – | – | – | – | –
